Assay results from ChEMBL document CHEMBL1122659, “Synthesis of some phosphonates with antiherpetic activity” (1984).
In brackets after ≈: the same amount, converted by molar mass. Activity calls are given as the source filed them. The rule behind the calls is not given here.

How the values were obtained:
Oryctolagus cuniculus = species: Oryctolagus cuniculus; assay: In vitro ability to inhibit the herpes HSV-2 virus; Inactive; assay type: functional, organism-based; conditions: herpes simplex virus
Cavia porcellus [1] = species: Cavia porcellus; assay: Effect on the development of Herpetic vesicles in Guinea pigs infected intradermally with Herpes virus Hominis, Type 1,AA strain on day 2 at 5 % concentration; assay type: functional
Procedure, shortened: (§1)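 Albino Hartley guinea pigs (350–400 g) were infected intradermally with 0.05 mL undiluted HSV-1 AA strain, delivered by vaccination gun into a 12 mm marked area on an epilated flank. Topical cream treatment followed. Vesicle development was scored daily.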

Cavia porcellus [2] = species: Cavia porcellus; assay: Effect on the development of Herpetic vesicles in Guinea pigs infected intradermally with Herpes virus Hominis, Type 1,AA strain on day 4 at 5 % concentration; assay type: functional; procedure, shortened: as §1
Cavia porcellus [3] = species: Cavia porcellus; assay: Effect on the growth of Herpes simplex Type 1 on the skin of Guinea pigs infected intradermally on day 4 at 5 % concentration; assay type: functional
Procedure, shortened: (§2)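 Guinea pigs (Hartley, 350–400 g) were infected intradermally on an epilated flank with undiluted HSV-1 AA strain and treated with topical cream. Supernatants of lesion skin scrapings were diluted 10⁻¹ to 10⁻⁸ and titered by plaque assay on BSC-1 monolayers in triplicate: 1 h adsorption at 37 °C, agarose overlay, 4 days at 37 °C, formalin fixation, crystal violet staining, plaques counted.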

Cavia porcellus [4] = species: Cavia porcellus; assay: Effect on the growth of Herpes simplex Type 1 on the skin of Guinea pigs infected intradermally on day 1 at 5% concentration; assay type: functional
Procedure, shortened: (§3)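 Guinea pigs were infected intradermally with HSV-1 on an epilated flank and treated topically with cream. Virus in skin-scraping supernatants was titered by plaque assay on BSC-1 monolayers. Dilutions of 10⁻¹ to 10⁻⁸ in Eagle's medium with 2% FCS were plated in triplicate and adsorbed 1 h at 37 °C. An agarose overlay followed, with 4 days' incubation, formalin fixation, crystal violet staining and plaque counting.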

Cavia porcellus [5] = species: Cavia porcellus; assay: Effect on the growth of Herpes simplex Type 1 on the skin of Guinea pigs infected intradermally on day 3 at 5 % concentration; assay type: functional; procedure, shortened: as §2
Cavia porcellus [6] = species: Cavia porcellus; assay: Effect on the growth of Herpes simplex Type 1 on the skin of Guinea pigs infected intradermally on day 2 at 5 % concentration; assay type: functional; procedure, shortened: as §2
Cavia porcellus [7] = species: Cavia porcellus; assay: Effect on the development of Herpetic vesicles in Guinea pigs infected intradermally with Herpes virus Hominis, Type 1,AA strain on day 1 at 5% concentration; assay type: functional
Procedure, shortened: (§4)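 Hartley albino guinea pigs (350–400 g) were infected with undiluted HSV-1 AA strain, 0.05 mL placed in a 12-mm circle on an epilated flank and given intradermally by vaccination gun. Test article was a topical cream, with treatment starting 24 h postinfection. Mean vesicle score was recorded on days 1–5 against placebo and nonmedicated groups.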

Cavia porcellus [8] = species: Cavia porcellus; assay: Effect on the development of Herpetic vesicles in Guinea pigs infected intradermally with Herpes virus Hominis, Type 1,AA strain on day 3 at 8 % concentration; assay type: functional; procedure, shortened: as §4
Cavia porcellus [9] = species: Cavia porcellus; assay: Effect on the growth of Herpes simplex Type 1 on the skin of Guinea pigs infected intradermally on day 4 at 8 % concentration; assay type: functional; procedure, shortened: as §3
Cavia porcellus [10] = species: Cavia porcellus; assay: Effect on the growth of Herpes simplex Type 1 on the skin of Guinea pigs infected intradermally on day 3 at 8 % concentration; assay type: functional; procedure, shortened: as §3
Cavia porcellus [11] = species: Cavia porcellus; assay: Effect on the development of Herpetic vesicles in Guinea pigs infected intradermally with Herpes virus Hominis, Type 1,AA strain on day 1 at 8 % concentration; assay type: functional; procedure, shortened: as §4
Cavia porcellus [12] = species: Cavia porcellus; assay: Effect on the development of Herpetic vesicles in Guinea pigs infected intradermally with Herpes virus Hominis, Type 1,AA strain on day 4 at 8 % concentration; assay type: functional; procedure, shortened: as §4
Cavia porcellus [13] = species: Cavia porcellus; assay: Effect on the development of Herpetic vesicles in Guinea pigs infected intradermally with Herpes virus Hominis, Type 1,AA strain on day 2 at 8 % concentration; assay type: functional; procedure, shortened: as §4
Cavia porcellus [14] = species: Cavia porcellus; assay: Effect on the growth of Herpes simplex Type 1 on the skin of Guinea pigs infected intradermally on day 2 at 8 % concentration; assay type: functional; procedure, shortened: as §3
Cavia porcellus [15] = species: Cavia porcellus; assay: Effect on the growth of Herpes simplex Type 1 on the skin of Guinea pigs infected intradermally on day 1 at 8 % concentration; assay type: functional; procedure, shortened: as §3
Cavia porcellus [16] = species: Cavia porcellus; assay: Effect of compound in a vanishing cream base on the development of Herpetic vesicles in Guinea pigs infected intradermally with Herpesvirus Hominis, Type 1, AA strain and the virus titer was determined at 10% conc. on day 1; assay type: functional
Cavia porcellus [17] = species: Cavia porcellus; assay: Effect of compound in a vanishing cream on the development of Herpetic vesicles in Guinea pigs infected intradermally with Herpes virus Hominis, Type 1,AA strain on day 3 at 5 % concentration; assay type: functional
Procedure, shortened: (§5)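 Albino Hartley guinea pigs (350–400 g) were infected intradermally with 0.05 mL undiluted HSV-1 AA strain, delivered by vaccination gun into a 12 mm circle on an epilated flank. Test agent was applied as a topical cream starting 24 h postinfection. Lesions were scored daily for mean vesicle score over days 1–5.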

Mus musculus [18] = species: Mus musculus; assay: Percent survival rate of mice infected intravaginally with herpes simplex virus type 2 at daily dosage of 2.5%(treatment initiated 4-h postinfection and continued for 7 days); assay type: functional
Procedure, shortened: (§6)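 Mice infected intravaginally with HSV-2. Test agent suspended in gum tragacanth and applied intravaginally. Survival recorded.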

Mus musculus [19] = species: Mus musculus; assay: Average survival rate of mice infected intravaginally with herpes simplex virus type 2 at daily dosage of 10%(treatment initiated 4-h postinfection and continued for 7 days); assay type: functional; procedure, shortened: as §6
[20] = In vitro ability to inhibit the herpes HSV-2 virus; assay type: functional, herpes simplex virus; conditions: Oryctolagus cuniculus
Mus musculus [21] = species: Mus musculus; assay: Percent survival rate of mice infected intravaginally with herpes simplex virus type 2 at daily dosage of 10%(treatment initiated 4-h postinfection and continued for 7 days); assay type: functional; procedure, shortened: as §6
Cavia porcellus [22] = species: Cavia porcellus; assay: Effect of compound in a vanishing cream base on the development of Herpetic vesicles in Guinea pigs infected intradermally with Herpesvirus Hominis, Type 1, AA strain and the virus titer was determined at 10% conc. on day 2; assay type: functional
Cavia porcellus [23] = species: Cavia porcellus; assay: Effect of compound in a vanishing cream on the development of Herpetic vesicles in Guinea pigs infected intradermally with Herpes virus Hominis, Type 1,AA strain on day 1 at 5 % concentration; assay type: functional; procedure, shortened: as §5
Cavia porcellus [24] = species: Cavia porcellus; assay: Effect of compound in a vanishing cream on the development of Herpetic vesicles in Guinea pigs infected intradermally with Herpes virus Hominis, Type 1,AA strain on day 2 at 10 % concentration; assay type: functional; procedure, shortened: as §5
Cavia porcellus [25] = species: Cavia porcellus; assay: Effect on the growth of Herpes simplex Type 1 on the skin of Guinea pigs infected intradermally on day 1 at 5 % concentration; assay type: functional; procedure, shortened: as §2
Cavia porcellus [26] = species: Cavia porcellus; assay: Effect of compound in a vanishing cream on the development of Herpetic vesicles in Guinea pigs infected intradermally with Herpes virus Hominis, Type 1,AA strain on day 3 at 10 % concentration; assay type: functional; procedure, shortened: as §5
Cavia porcellus [27] = species: Cavia porcellus; assay: Effect of compound in a vanishing cream on the development of Herpetic vesicles in Guinea pigs infected intradermally with Herpes virus Hominis, Type 1,AA strain on day 5 at 10 % concentration; assay type: functional; procedure, shortened: as §5
Mus musculus [28] = species: Mus musculus; assay: Percent survival rate of mice infected intravaginally with herpes simplex virus type 2 at daily dosage of 5%(treatment initiated 4-h postinfection and continued for 7 days); assay type: functional; procedure, shortened: as §6
Cavia porcellus [29] = species: Cavia porcellus; assay: Effect of compound in a vanishing cream on the development of Herpetic vesicles in Guinea pigs infected intradermally with Herpes virus Hominis, Type 1,AA strain on day 2 at 5 % concentration; assay type: functional; procedure, shortened: as §5
Cavia porcellus [30] = species: Cavia porcellus; assay: Effect of compound in a vanishing cream on the development of Herpetic vesicles in Guinea pigs infected intradermally with Herpes virus Hominis, Type 1,AA strain on day 4 at 5 % concentration; assay type: functional; procedure, shortened: as §5
Cavia porcellus [31] = species: Cavia porcellus; assay: Effect on the development of Herpetic vesicles in Guinea pigs infected intradermally with Herpes virus Hominis, Type 1,AA strain on day 1 at 5 % concentration; assay type: functional; procedure, shortened: as §1
Cavia porcellus [32] = species: Cavia porcellus; assay: Effect of compound in a vanishing cream base on the development of Herpetic vesicles in Guinea pigs infected intradermally with Herpesvirus Hominis, Type 1, AA strain and the virus titer was determined at 5% conc. on day 1; assay type: functional
Mus musculus [33] = species: Mus musculus; assay: Average survival rate of mice infected intravaginally with herpes simplex virus type 2 at daily dosage of 5%(treatment initiated 4-h postinfection and continued for 7 days); assay type: functional; procedure, shortened: as §6
Cavia porcellus [34] = species: Cavia porcellus; assay: Effect on the development of Herpetic vesicles in Guinea pigs infected intradermally with Herpes virus Hominis, Type 1,AA strain on day 3 at 5 % concentration; assay type: functional; procedure, shortened: as §1
Cavia porcellus [35] = species: Cavia porcellus; assay: Effect of compound in a vanishing cream on the development of Herpetic vesicles in Guinea pigs infected intradermally with Herpes virus Hominis, Type 1,AA strain on day 5 at 5% concentration; assay type: functional; procedure, shortened: as §5
Cavia porcellus [36] = species: Cavia porcellus; assay: Effect of compound in a vanishing cream base on the development of Herpetic vesicles in Guinea pigs infected intradermally with Herpesvirus Hominis, Type 1, AA strain and the virus titer was determined at 5% conc. on day 4; assay type: functional
Cavia porcellus [37] = species: Cavia porcellus; assay: Effect of compound in a vanishing cream base on the development of Herpetic vesicles in Guinea pigs infected intradermally with Herpesvirus Hominis, Type 1, AA strain and the virus titer was determined at 10% conc. on day 3; assay type: functional
Cavia porcellus [38] = species: Cavia porcellus; assay: Effect of compound in a vanishing cream on the development of Herpetic vesicles in Guinea pigs infected intradermally with Herpes virus Hominis, Type 1,AA strain on day 1 at 10 % concentration; assay type: functional; procedure, shortened: as §5
Cavia porcellus [39] = species: Cavia porcellus; assay: Effect of compound in a vanishing cream on the development of Herpetic vesicles in Guinea pigs infected intradermally with Herpes virus Hominis, Type 1,AA strain on day 4 at 10 % concentration; assay type: functional; procedure, shortened: as §5
Cavia porcellus [40] = species: Cavia porcellus; assay: Effect of compound in a vanishing cream base on the development of Herpetic vesicles in Guinea pigs infected intradermally with Herpesvirus Hominis, Type 1, AA strain and the virus titer was determined at 10% conc. on day 5; assay type: functional
Cavia porcellus [41] = species: Cavia porcellus; assay: Effect of compound in a vanishing cream base on the development of Herpetic vesicles in Guinea pigs infected intradermally with Herpesvirus Hominis, Type 1, AA strain and the virus titer was determined at 5% conc. on day 2; assay type: functional

COc1ccc(OCCCCCCP(=O)(O)O)c(Cl)c1
MIC (Oryctolagus cuniculus): inactive

Nc1nc2c(ncn2COCCO)c(=O)[nH]1 [ACYCLOVIR]
Mean vesicle score (Cavia porcellus [1]): 0.83
Mean vesicle score (Cavia porcellus [2]): 1
Log geometric mean (Cavia porcellus [3]): 2.13 pfu mg-1
Log geometric mean (Cavia porcellus [4]): 4.3 pfu mg-1
Log geometric mean (Cavia porcellus [5]): 3.31 pfu mg-1
Log geometric mean (Cavia porcellus [6]): 4.09 pfu mg-1
Mean vesicle score (Cavia porcellus [7]): 0.58

CCC(=O)C(CCCCCCOc1ccc(OC)cc1Cl)C(=O)CC [ARILDONE]
Mean vesicle score (Cavia porcellus [8]): 0.92
Log geometric mean (Cavia porcellus [9]): 2.62 pfu mg-1
Log geometric mean (Cavia porcellus [10]): 2.92 ppfu mg-1
Mean vesicle score (Cavia porcellus [11]): 0.33
Mean vesicle score (Cavia porcellus [12]): 0.83
Mean vesicle score (Cavia porcellus [13]): 0.83
Log geometric mean (Cavia porcellus [14]): 4.07 pfu mg-1
Log geometric mean (Cavia porcellus [15]): 4.13 pfu mg-1

CCOP(=O)(CCCCCCOc1ccc(OC)cc1Cl)OCC [FOSARILATE]
Mean vesicle score (Cavia porcellus [1]): 0.75
Log TCID50/mg (Cavia porcellus [16]): 3.18
Mean vesicle score (Cavia porcellus [17]): 0.75
Survival (Mus musculus [18]): 30%
Average survival (Mus musculus [19]): >11.3 days
MIC [20]: 3 µg/mL (≈ 7.92 µM)
Survival (Mus musculus [21]): 60%
Log geometric mean (Cavia porcellus [3]): 0.76 pfu mg-1
Log TCID50/mg (Cavia porcellus [22]): <1.34
Mean vesicle score (Cavia porcellus [23]): 0.75
Mean vesicle score (Cavia porcellus [24]): 0.83
Log geometric mean (Cavia porcellus [25]): 4.23 pfu mg-1
Log geometric mean (Cavia porcellus [5]): 0.79 pfu mg-1
Mean vesicle score (Cavia porcellus [26]): 0.91
Mean vesicle score (Cavia porcellus [27]): 1.1
Log geometric mean (Cavia porcellus [6]): 0.96 pfu mg-1
Survival (Mus musculus [28]): 50%
Mean vesicle score (Cavia porcellus [29]): 1.17
Mean vesicle score (Cavia porcellus [30]): 1
Mean vesicle score (Cavia porcellus [31]): 0.5
Log TCID50/mg (Cavia porcellus [32]): 3.94
Average survival (Mus musculus [33]): >10.5 days
Mean vesicle score (Cavia porcellus [34]): 0.5
Mean vesicle score (Cavia porcellus [35]): 0.67
Log TCID50/mg (Cavia porcellus [36]): <1.25
Log TCID50/mg (Cavia porcellus [37]): <1.6
Mean vesicle score (Cavia porcellus [38]): 0.67
Mean vesicle score (Cavia porcellus [39]): 0.92
Log TCID50/mg (Cavia porcellus [40]): <1.25
Log TCID50/mg (Cavia porcellus [41]): <1.41
